{"source": "the RNAGym collection of RNA variant scans (doi:10.1126/science.aae0568)", "parents": {"B1": {"name": "tRNA (parent)", "chain": "GUUCCGUUGGCGUAAUGGUAACGCGUCUCCCUCCUAAGGAGAAGACUGCGGGUUCGAGUCCCGUACGGAACG"}}, "note": "This sample holds only a part of the variants without activity."}
{"variants_of": "B1", "test": "yeast fitness relative to wild type (ratio to wild type); higher = fitter; tRNA-Arg(CCU), competitive growth, 37 C, YPD", "how_it_was_run": "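A pool of Saccharomyces cerevisiae strains, each with a tRNA-Arg(CCU) gene variant at the native genomic locus, was competed in YPD at 37°C for 24 hours across six parallel replicates. The variants had been chemically synthesised at a 3% per-site mutation rate over 69 sites, and gene amplicons before and after competition were read by 100-nucleotide paired-end sequencing. Darwinian fitness relative to wild type rested on changes in genotype frequencies. Genotypes required ≥ 100 starting reads, and estimates < 0.5 were set to 0.5.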"}
{"variant": "U26A C33A A45C", "yeast fitness": 0.55}
{"variant": "U26C C30G C34A C62U", "yeast fitness": "≤ 0.5"}
{"variant": "U26A G41C C46U", "yeast fitness": 0.797}
{"variant": "C27A A36G", "yeast fitness": 0.761}
{"variant": "U26A G39A", "yeast fitness": 0.87}
{"variant": "U26A C34G C49A U53C A69U", "yeast fitness": "≤ 0.5"}
{"variant": "U26A C27U A65G", "yeast fitness": 1}
{"variant": "U26C C30U U59A A69U", "yeast fitness": "≤ 0.5"}
{"variant": "C27A A42C C46U C62U", "yeast fitness": 0.563}
{"variant": "U26A G39A G41C U54C", "yeast fitness": "≤ 0.5"}
{"variant": "C27A G58A", "yeast fitness": 0.849}
{"variant": "C27A C49A G56C A65G", "yeast fitness": "≤ 0.5"}
{"variant": "U26A G48C", "yeast fitness": 0.78}
{"variant": "C27A A40C A45U A57U", "yeast fitness": "≤ 0.5"}
{"variant": "C27A A45G G48C", "yeast fitness": "≤ 0.5"}
{"variant": "U26C G48C", "yeast fitness": 0.86}
{"variant": "U26C A42U G56A", "yeast fitness": 0.651}
{"variant": "U26A C27A U28A C34U", "yeast fitness": "≤ 0.5"}
{"variant": "U26G C31U C55U", "yeast fitness": 0.564}
{"variant": "U26C A40C C46U A65G G68C", "yeast fitness": "≤ 0.5"}
{"variant": "C27A A36G C61G C66U A69U", "yeast fitness": "≤ 0.5"}
{"variant": "U26G G48A C61U", "yeast fitness": 0.94}
{"variant": "U26C C29U C61U", "yeast fitness": "≤ 0.5"}
{"variant": "C27A G56C A70U", "yeast fitness": "≤ 0.5"}
{"variant": "C27A C29G C49G G51C U54C", "yeast fitness": "≤ 0.5"}
{"variant": "U26C U28C C46G C62G G67U", "yeast fitness": "≤ 0.5"}
{"variant": "C27A U28C C29G", "yeast fitness": 0.633}
{"variant": "U26C C61G C62G", "yeast fitness": "≤ 0.5"}
{"variant": "U26A C30G A37C A69C", "yeast fitness": "≤ 0.5"}
{"variant": "C27A C34G A43U A57C", "yeast fitness": "≤ 0.5"}
{"variant": "U26G C29A A42C", "yeast fitness": 0.586}
{"variant": "U26A C34G A43U C49A", "yeast fitness": "≤ 0.5"}
{"variant": "U26C C46U", "yeast fitness": 0.928}
{"variant": "U26C C46A", "yeast fitness": 0.882}
{"variant": "U26C C46G", "yeast fitness": 0.894}
{"variant": "C27A C46A G63A", "yeast fitness": 0.714}
{"variant": "U26C U64A", "yeast fitness": 0.699}
{"variant": "U26C C33G A42U", "yeast fitness": "≤ 0.5"}
{"variant": "U26A C61G A70U", "yeast fitness": 0.764}
{"variant": "C27A U53A", "yeast fitness": 0.639}
{"variant": "U26A C31A A42G C55G", "yeast fitness": "≤ 0.5"}
{"variant": "C27A U32A C61G U64C", "yeast fitness": "≤ 0.5"}
{"variant": "U26A U53A A65G", "yeast fitness": "≤ 0.5"}
{"variant": "U26C A36C", "yeast fitness": 0.559}
{"variant": "C27A C60U A69G", "yeast fitness": "≤ 0.5"}
{"variant": "U26A G58C A65G", "yeast fitness": 0.611}
{"variant": "C27A C55G", "yeast fitness": 0.646}
{"variant": "C27A G52A U54A", "yeast fitness": "≤ 0.5"}
{"variant": "C27A C31U A36U A45C", "yeast fitness": "≤ 0.5"}
{"variant": "C27A U28A G41A G48A A65G", "yeast fitness": "≤ 0.5"}
{"variant": "U26C C30A C49U", "yeast fitness": 0.533}
{"variant": "U26C C27G A40C C66U", "yeast fitness": "≤ 0.5"}
{"variant": "U26A C27A U28A C34U G68A A69C", "yeast fitness": 0.534}
{"variant": "U26C U32A C34U G38C G51A C60U C62U", "yeast fitness": "≤ 0.5"}
{"variant": "U26A U47A C61A", "yeast fitness": "≤ 0.5"}
{"variant": "U26A U28C C30G", "yeast fitness": "≤ 0.5"}
{"variant": "U26A C66A", "yeast fitness": 0.572}
{"variant": "U26A C66U", "yeast fitness": 0.824}
{"variant": "U26C C49G", "yeast fitness": 0.842}
{"variant": "C27A C31A", "yeast fitness": 0.758}
{"variant": "U26C C30U U47A", "yeast fitness": 0.749}
{"variant": "U26C G56C A57C A70U", "yeast fitness": "≤ 0.5"}
{"variant": "U26C U32C A70G", "yeast fitness": 0.659}
{"variant": "U26A G63A G68C A69G", "yeast fitness": "≤ 0.5"}
{"variant": "U26G U64C", "yeast fitness": 0.878}
{"variant": "U26A C31G", "yeast fitness": 0.942}
{"variant": "C27A A42U", "yeast fitness": 0.702}
{"variant": "C27A C30A", "yeast fitness": 0.766}
{"variant": "U26C C30G G41A C60G C62U G68A", "yeast fitness": "≤ 0.5"}
{"variant": "U26A C29U C31U G48A", "yeast fitness": 0.596}
{"variant": "U26A G39A G41C", "yeast fitness": "≤ 0.5"}
{"variant": "U26A C34U A43U C66G", "yeast fitness": 0.628}
{"variant": "U26A G63C A69U", "yeast fitness": 0.527}
{"variant": "U26C A70G", "yeast fitness": 0.915}
{"variant": "C27A C61G A69G", "yeast fitness": "≤ 0.5"}
{"variant": "C27A U28C C29G A70G", "yeast fitness": "≤ 0.5"}
{"variant": "C27A U35C A42U", "yeast fitness": "≤ 0.5"}
{"variant": "U26G U59C", "yeast fitness": 0.936}
{"variant": "U26C C61G", "yeast fitness": 0.591}
{"variant": "U26G C46A A65G", "yeast fitness": 0.682}
{"variant": "C27A G41C", "yeast fitness": 1.18}
{"variant": "U26G C27G C33U G39C U47C C49U", "yeast fitness": "≤ 0.5"}
{"variant": "U26C A36G A45G", "yeast fitness": "≤ 0.5"}
{"variant": "C27A G50A A69U", "yeast fitness": 0.566}
{"variant": "U26G C27G A57C C66U A69U", "yeast fitness": "≤ 0.5"}
{"variant": "C27A C30A A45C G56C C60U G68U", "yeast fitness": "≤ 0.5"}
{"variant": "C27A A36G C49U A70U", "yeast fitness": "≤ 0.5"}
{"variant": "U26A C31G G63C", "yeast fitness": "≤ 0.5"}
{"variant": "C27A A37G G39C C55U A65C", "yeast fitness": "≤ 0.5"}
{"variant": "U26C C30U", "yeast fitness": 0.67}
{"variant": "U26C C60A", "yeast fitness": 0.572}
{"variant": "U26C G58A", "yeast fitness": 1}
{"variant": "U26C C49G C55U", "yeast fitness": "≤ 0.5"}
{"variant": "U26G C31G A40C C49U C66A", "yeast fitness": 0.587}
{"variant": "U26G C62G", "yeast fitness": 0.755}
{"variant": "U26G C62U", "yeast fitness": 0.842}
{"variant": "U26A C61A A65U", "yeast fitness": 0.686}
{"variant": "U26C A42C U54A", "yeast fitness": "≤ 0.5"}
{"variant": "C27A A36G A57G", "yeast fitness": "≤ 0.5"}
{"variant": "U26A C27U C29A A65G G68C", "yeast fitness": "≤ 0.5"}
{"variant": "U26A C31U G48A", "yeast fitness": 0.998}
{"variant": "U26G G52A G68U", "yeast fitness": "≤ 0.5"}
{"variant": "U26C G68U", "yeast fitness": 0.821}
{"variant": "U26C G68A", "yeast fitness": 0.863}
{"variant": "U26G A42C U47C", "yeast fitness": 0.816}
{"variant": "U26C G56C", "yeast fitness": 0.697}
{"variant": "U26A G44C A57C A69U", "yeast fitness": 0.653}
{"variant": "U26A C30A C34A A45C", "yeast fitness": "≤ 0.5"}
{"variant": "U26A G44C C55U G67U", "yeast fitness": 0.759}
{"variant": "U26G U47C G51A", "yeast fitness": 0.559}
{"variant": "U26C C46A U47G G50A A69C", "yeast fitness": "≤ 0.5"}
{"variant": "C27A G41C A57U", "yeast fitness": 0.611}
{"variant": "U26C A42C", "yeast fitness": 0.828}
{"variant": "U26C A42U", "yeast fitness": 1.01}
{"variant": "U26C U35C A37G", "yeast fitness": 0.528}
{"variant": "U26C U35C A37U", "yeast fitness": "≤ 0.5"}
{"variant": "C27A C34U A42C U53G C66U", "yeast fitness": 0.536}
{"variant": "U26A A57G C60U", "yeast fitness": "≤ 0.5"}
{"variant": "U26A G52U C55A", "yeast fitness": 0.616}
{"variant": "U26A C31U G48A A65G", "yeast fitness": 0.683}
{"variant": "U26C C66A", "yeast fitness": 0.631}
{"variant": "U26C C31A C66G", "yeast fitness": "≤ 0.5"}
{"variant": "U26A A70G", "yeast fitness": 0.924}
{"variant": "U26C U35G", "yeast fitness": 0.615}
{"variant": "C27A U35C U64A", "yeast fitness": "≤ 0.5"}
{"variant": "C27A A45U C49U G67C", "yeast fitness": "≤ 0.5"}
{"variant": "C27A A37C C55G", "yeast fitness": "≤ 0.5"}
{"variant": "U26G G39C A45G A57C C61G", "yeast fitness": 0.592}
{"variant": "U26C U32C A37G C66U A69C", "yeast fitness": "≤ 0.5"}
{"variant": "U26C C30U G44C G51A C61U", "yeast fitness": "≤ 0.5"}
{"variant": "U26G A37G G51C", "yeast fitness": 0.801}
{"variant": "U26G A69C", "yeast fitness": 0.948}
{"variant": "U26A A45G C66G G67U", "yeast fitness": "≤ 0.5"}
{"variant": "U26C C27G A40C", "yeast fitness": "≤ 0.5"}
{"variant": "C27A C29G", "yeast fitness": 0.702}
{"variant": "U26G C34G A37C C66A", "yeast fitness": "≤ 0.5"}
{"variant": "U26A C34G G56A", "yeast fitness": 0.565}
{"variant": "C27A C55U C66A", "yeast fitness": "≤ 0.5"}
{"variant": "U26C C31U C49G", "yeast fitness": 0.622}
{"variant": "C27A C31G A42C C61G", "yeast fitness": "≤ 0.5"}
{"variant": "U26G A42G A43C C46G", "yeast fitness": 0.677}
{"variant": "U26C C29A G67C", "yeast fitness": "≤ 0.5"}
{"variant": "C27A C49G", "yeast fitness": 0.876}
{"variant": "U26C C55U", "yeast fitness": 0.617}
{"variant": "U26G A45G C46U U53G G63A C66U A69U", "yeast fitness": "≤ 0.5"}
{"variant": "C27A G56C", "yeast fitness": 0.627}
{"variant": "U26A A57C G67A A69U", "yeast fitness": 0.58}
{"variant": "U26A C62A", "yeast fitness": 0.803}
{"variant": "U26G U53A C55U C61A", "yeast fitness": "≤ 0.5"}
{"variant": "U26G A40G", "yeast fitness": 0.778}
{"variant": "U26A G50A", "yeast fitness": 0.875}
{"variant": "C27A C34G A42G G50A", "yeast fitness": "≤ 0.5"}
{"variant": "U26G C27U", "yeast fitness": 0.801}
{"variant": "C27A G44C G50C", "yeast fitness": 0.639}
{"variant": "U26G C55G", "yeast fitness": 0.636}
{"variant": "C27A U35C A37U C49U C55U C60G A65C", "yeast fitness": "≤ 0.5"}
{"variant": "U26A G67A", "yeast fitness": 0.905}
{"variant": "U26A C55A G68C", "yeast fitness": "≤ 0.5"}
{"variant": "U26C A42U A69C", "yeast fitness": 0.669}
{"variant": "U26G A70U", "yeast fitness": 0.896}
{"variant": "C27A A36G A37G A70U", "yeast fitness": "≤ 0.5"}
{"variant": "C27A C46U G67A", "yeast fitness": 0.699}
{"variant": "U26C U54C", "yeast fitness": 0.887}
{"variant": "C27A U28C C29G A65U", "yeast fitness": "≤ 0.5"}
{"variant": "U26C U35A C62U", "yeast fitness": 0.523}
{"variant": "U26C A37U A45U G63A", "yeast fitness": "≤ 0.5"}
{"variant": "U26C C33G A42C C49G G58C C62G", "yeast fitness": 0.616}
